ChEMBL document CHEMBL1125562, “Antimitotic agents: ring analogues and derivatives of ethyl [(S)-5-amino-1,2-dihydro-2-methyl-3-phenylpyrido[3,4-b]pyrazin-7-yl]carbamate” (J Med Chem, 1992)

Columns and labels:
L1210 [1] = test: Concentration that causes a mitotic index (number of cells in mitosis divided by total cells) of 0.5 for cultured lymphoid leukemia L1210 cells during an exposure period of 12 h; type: functional, Mus musculus
Outline: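 Mouse lymphoid leukemia L1210 cells in culture, exposed to agent for 12 h. Mitotic index is cells in mitosis over total cells. Value is the nanomolar concentration giving an index of 0.5.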

Mus musculus [2] = test: Compound was evaluated in vivo for antileukemic activity by calculating Percent increase in life span at dose of 30 mg/kg; type: functional
Outline: (§1)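 NCI protocols. CD2F1 mice were implanted ip with 10⁶ lymphocytic leukemia P388 cells 24 h before treatment. Drug was given ip daily on days 1–5, or as a single day-1 dose where footnoted. The read-out was percent increase in lifespan.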

L1210 [3] = test: Concentration that inhibits proliferation of cultured lymphoid leukemia L1210 cells to 50% control growth during 48 h; type: functional, cell-based; settings: Mus musculus, L1210, 48 h
Outline: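 L1210 lymphoid leukemia cells in culture, exposed to agent for 48 h. Proliferation is measured against untreated control growth. Value is the nanomolar concentration holding growth to 50% of control.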

Mus musculus [4] = test: Compound was evaluated in vivo for antileukemic activity by calculating Percent increase in life span at dose of 75 mg/kg; type: functional; outline: as §1
Mus musculus [5] = test: Compound was evaluated in vivo for antileukemic activity by calculating Percent increase in life span at dose of 24 mg/kg; type: functional; outline: as §1
Mus musculus [6] = test: Compound was evaluated in vivo for antileukemic activity by calculating Percent increase in life span at dose of 8 mg/kg; type: functional; outline: as §1
Mus musculus [7] = test: Compound was evaluated in vivo for antileukemic activity by calculating Percent increase in life span at dose of 200 mg/kg; type: functional; outline: as §1
Mus musculus [8] = test: Compound was evaluated in vivo for antileukemic activity by calculating Percent increase in life span at dose of 70 mg/kg; type: functional; outline: as §1
Mus musculus [9] = test: Compound was evaluated in vivo for antileukemic activity by calculating Percent increase in life span at dose of 1 mg/kg; type: functional; outline: as §1
Mus musculus [10] = test: Compound was evaluated in vivo for antileukemic activity by calculating Percent increase in life span at dose of 0.5 mg/kg; type: functional; outline: as §1
Mus musculus [11] = test: Compound was evaluated in vivo for antileukemic activity by calculating Percent increase in life span at dose of 2 mg/kg; type: functional; outline: as §1

Structure (SMILES)	MI0.5 (L1210 [1]) [nM]	IC50 (L1210 [3]) [nM]	also measured
CCOC(=O)Nc1cc2c(c(N)n1)N=C(c1ccccc1)[C@@H](C)N2	27		ILS at 30 mg/kg (Mus musculus [2]): 88%
CCOC(=O)Nc1cc2c(c(O)n1)N=C(c1ccccc1)C(C)N2 (stereo not given)	1800	4400	
CCOC(=O)Nc1cc(N)c2c(n1)NC(C)C(c1ccccc1)=N2 (stereo not given)	6700	3900	ILS at 75 mg/kg (Mus musculus [4]): 0%
CCOC(=O)Nc1cc2c(cn1)N=C(c1ccccc1)C(C)N2 (stereo not given)	21	17	ILS at 24 mg/kg (Mus musculus [5]): 90%
CCOC(=O)Nc1cc2c(c(N)n1)N=C(c1ccccc1)CCN2		3.7	ILS at 8 mg/kg (Mus musculus [6]): 35%
COC(=O)Nc1nc(N)c2c(n1)NC(C)C(c1ccccc1)=N2 (stereo not given)	3000	1700	ILS at 200 mg/kg (Mus musculus [7]): 0%
CCOC(=O)Nc1cc2c(cn1)NC(c1ccccc1)C(C)N2 (stereo not given)	161	81	ILS at 70 mg/kg (Mus musculus [8]): 65%
CCOC(=O)Nc1cc2c(c(N)n1)N=C(c1ccccc1)C(C)N2 (racemic)	0.58		ILS at 1 mg/kg (Mus musculus [9]): 71%
COc1cc2c(c(OC)c1OC)-c1ccc(OC)c(=O)cc1[C@@H](NC(C)=O)CC2 [COLCHICINE]	21		
CCOC(=O)Nc1cc2c(c(N)n1)N=C(c1ccccc1)[C@H](C)N2 [MIVOBULIN]	0.14		ILS at 0.5 mg/kg (Mus musculus [10]): 64%
CC[C@]1(O)C[C@H]2CN(CCc3c([nH]c4ccccc34)[C@@](C(=O)OC)(c3cc4c(cc3OC)N(C=O)[C@H]3[C@@](O)(C(=O)OC)[C@H](OC(C)=O)[C@]5(CC)C=CCN6CC[C@]43[C@@H]65)C2)C1 [VINCRISTINE]	11		ILS at 2 mg/kg (Mus musculus [11]): 85%
